An excerpt weighted towards active compounds, which were near 5.1% of everything screened.
STAT3 inh-1: reduces IL-6 driven STAT3 reporter signal; inhibition, % at 5.5 µM; AID 862; hit rate 0.89% among 190,000; U3A cells, IL-6 STAT3-luciferase reporter, luminescence; host cell line lacks STAT1;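 active = inhibition above the mean inhibition across all screened compounds plus 3 SD, cut at about 44% in these data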
STAT1 activator: increases IFN-gamma driven STAT1 reporter signal | NIH 3T3 STAT1-luciferase reporter, luminescence; 100% = IFN-gamma alone, no compound | hit rate 2.6% among 200,000 | activation (% of control), % at 5.5 µM;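 active = activation above the screen-wide mean activation plus 3 SD, cut at about 130% in these data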
STAT3 activator: STAT3 signaling activation. U3A cells, IL-6 STAT3-luciferase reporter, luminescence; 100% = signal with IL-6 EC80 alone. hit rate 0.91% among 190,000. AID 871. activation (% of control), % at 5.6 µM;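 active = activation above the screen-wide mean of compound activation plus 3 SD, cut at about 130% in these data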
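Test system: STAT3-luciferase reporter U3A cells; Detection: reporter luminescence signal; Times: 1 h compound pre-exposure, 6 h IL-6 stimulation, 37 °C; Benchmarks: IL-6-only high control; Also added: IL-6 stimulus at 33 ng/mL final.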
NF-kB neuron act: compounds increasing NF-kB expression in human neuronal cells. NF-kB reporter expression; active compounds read high. fold change at 12.5 µM. hit rate 1.6% among 190,000; in the data active = fold change above about 3.3
APP 5'UTR act: activates APP 5'UTR luciferase reporter; SH-SY5Y APP 5'UTR luciferase reporter, luminescence; zero percent = DMSO vehicle wells; activation, % at 2 µM; hit rate 1% among 190,000; AID 1276;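 active = activation above a set limit, based on mean plus 3 SD of controls, cut at about 140% in these data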
STAT1 blocker: STAT1 signaling inhibition | NIH 3T3 STAT1-luciferase reporter, IFN-gamma, luminescence | inhibition, % at 5.5 µM | AID 920 | hit rate 0.35% among 200,000;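 active = inhibition above a set limit, the mean inhibition across all tested compounds plus 3 SD, cut at about 34% in these data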
STAT3 inh-2: STAT3 inhibition, confirmation assay | shares compounds with STAT3 inh-1 | U3A cells, IL-6 STAT3 luciferase reporter, luminescence; cell line lacks STAT1 | inhibition, % at 5.7 µM | hit rate 45% among 1,200 | AID 1265;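 active = inhibition above the hit cutoff computed for the primary STAT3 screen, cut at about 44% in these data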
NFkB inh 2: NF-kappaB inhibition in STAT3 inhibitor counter-screen. shares compounds with STAT3 inh-1. HEK293T NF-kB luciferase reporter, TNF-alpha induced. inhibition, % at 5.7 µM. hit rate 36% among 1,200;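 active = inhibition above the mean of solvent-only control wells plus 3 SD, cutoff set per campaign, cut at about 13% in these data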
STAT1 inh STAT3c: inhibits STAT1, counter-screen to STAT3 inhibitors. hit rate 27% among 1,200. inhibition, % at 5.7 µM. NIH 3T3 STAT1-luciferase reporter, IFN-gamma induced, luminescence. AID 1317. shares compounds with STAT3 inh-1;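 active = inhibition above the mean plus 3 SD of solvent-only control wells, limit set per screening run, cut at about 16% in these data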
A number is an active result; – = inactive; · = not tested or not shown.

SMILES	STAT3 inh-1	STAT1 activator	STAT3 activator	NF-kB neuron act	APP 5'UTR act	STAT1 blocker	STAT3 inh-2	NFkB inh 2	STAT1 inh STAT3c
Cc1cc(Nc2cccc([N+](=O)[O-])c2)n2c(nc3ccccc32)c1C#N	80	–	–	–	–	–	73	46	55
CCC1CCCCN1C(=O)c1cc(COc2ccc3ncccc3c2)on1 (stereo not drawn)	85	–	–	–	–	–	83	32	21
CCN1CCN(CC(=O)N/N=C/c2ccc(F)cc2F)CC1	–	–	–	–	–	–	·	·	·
CN(Cc1ccccc1)c1ccc(N2C(=O)CCCC2=O)cc1[N+](=O)[O-]	–	–	–	–	–	–	·	·	·
Cc1c(C(C)C)c(=O)n(-c2ccc(S(=O)(=O)NCc3ccccc3)cc2)n1C	81	–	–	–	–	–	80	30	21
COc1cc2c(cc1OC)C(c1ccc(-c3ccc(Cl)cc3Cl)o1)=NCC2	63	–	–	–	–	–	53	16	–
O=C(NCc1cccnc1)C(=O)Nc1nccs1	–	–	–	–	–	–	·	·	·
COc1ccc(CCNc2cc(N3CCN(C(=O)c4ccccc4F)CC3)ccc2[N+](=O)[O-])cc1OC	69	–	–	–	–	–	84	37	19
Cc1ccc(C(=O)Oc2ccccc2N2C(=O)C3CCCCC3C2=O)cc1 (stereo not drawn)	54	–	–	–	–	–	–	–	–
Cc1ccc(OCC(=O)c2cc(C)n(-c3ccccc3)c2C)c([N+](=O)[O-])n1	61	–	–	–	–	–	45	15	–
CC(C)CC(=O)NC(NC(=S)Nc1sc2c(c1C#N)CCCC2)C(Cl)(Cl)Cl (stereo not drawn)	–	–	–	–	–	–	·	·	·
C/C(=N/NC(=O)c1cccs1)c1ccco1	–	–	–	–	–	–	·	·	·
CN(C)c1ccc(/C=N/c2cc(-c3ccccc3)nn2-c2ccccc2)cc1	–	–	–	–	–	–	·	·	·
N/C(=N\N=C\c1ccc2c(c1)OCO2)c1nonc1N	54	132	–	7.6	221	–	–	–	–
Cn1nc(CC(=O)Nc2ccc(N3CCN(C(=O)OC(C)(C)C)CC3)cc2)c2ccccc2c1=O	80	–	–	–	–	–	83	32	22
Nc1nc2nc(-c3ccccc3)cc(=O)n2[nH]1	–	–	–	–	–	–	·	·	·
N#Cc1c(NC(=O)c2ccccc2)sc2c1CCCCC2	52	136	–	3.8	198	–	–	–	–
Cc1nn(C)c(C)c1CN(C)S(=O)(=O)c1ccc2ccccc2c1	78	–	–	–	–	–	80	30	24
COc1ccc(N2CCN(C(CNC(=O)C(=O)NCc3ccc4c(c3)OCO4)c3ccco3)CC2)cc1 (stereo not drawn)	–	–	–	–	–	–	·	·	·
CCN(CC)C(=O)NCc1c(C)cc(C)cc1C	–	–	–	–	–	–	·	·	·
O=C(c1cc(-c2ccco2)nc2ccccc12)N1CCN(c2ccc(F)cc2)CC1	–	–	–	–	–	–	·	·	·
O=C(CCCCCNC(=O)c1ccccc1Br)N=Nc1c(O)[nH]c2ccccc12	–	–	–	–	–	–	·	·	·
COc1ccc(CCc2nnc(CCC(=O)NCCc3ncccc3C)o2)cc1	–	–	–	–	–	–	·	·	·
Cc1ccc(S(=O)(=O)Nc2ccccc2C(=O)Nc2nc(-c3ccc(F)cc3)cs2)cc1	45	–	–	–	–	–	–	18	26
COc1ccc(NC(NC(=O)c2ccc(OC)cc2)C(Cl)(Cl)Cl)cc1 (stereo not drawn)	49.9	–	–	–	–	–	–	–	–
Cc1cc(NCc2ccccn2)nc2ccccc12	–	–	–	–	–	–	·	·	·
O=C(COc1ccc2ccccc2c1)Nc1ccncc1	45	–	–	–	–	–	44	–	–
Cc1ccc(NC(=O)Nc2ccnc(-c3cccnc3)n2)cc1	66	–	–	–	–	–	70	–	23
CN(C)/C=N/C(=S)Nc1ccc(Cl)cc1	–	–	–	–	–	–	·	·	·
